The text below walks through data of ChEMBL document CHEMBL4033790, “Design and Synthesis of Novel Deuterated Ligands Functionally Selective for the γ-Aminobutyric Acid Type A Receptor (GABAAR) α6 Subtype with Improved Metabolic Stability and Enhanced Bioavailability” (J Med Chem, 2018).

One may read the solubility as the dissolved amount per volume that the medium holds. A lower solubility goes with a poorly soluble substance.

Structures are written as SMILES. Converted amounts (≈) assume the structure as drawn. The source made the active and inactive calls. The rule behind the calls is not given here. Some results are limits rather than exact numbers.

The test system of data set [1] is Liver. The data set can be described thus: Half life in human liver microsomes at 10 uM by LC-MS/MS analysis. Type of data set: ADME, microsome. Summed up:
(§1)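 Compound at 10 μM final was preincubated 5 min at 37 °C with NADPH regenerating system in phosphate buffer, pH 7.4. Human or mouse liver microsomes (0.5 mg/mL protein) were added to start the reaction. Samples were taken at 0 (no microsomes) and 10–60 min and measured by LC-MS/MS against an internal standard. Half-life = 0.693/k, with k the slope of ln peak-area ratio versus time. Three experiments, each in duplicate.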
(Liver microsomes are vesicles of endoplasmic reticulum, rich in cytochrome P450 enzymes.)

Data set [2] in a line: Solubility of the compound in 0.01M HCl at pH 2 after 2 hrs by LC-MS analysis. In kind it is physicochemical. The note with it: buffer, pH 2, 2 h. Summed up:
(§2)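 10 mg compound dissolved in 2 mL DMAC; 10 μL of this added to 2 mL DI water (pH 7, sonicated) or 2 mL 0.01 M aq HCl (pH 2), held 2 h at 37 °C. Filtered through 0.45 micron filter, then quantified by LC-MS in SIM mode against calibration curves of standards in DMAC (n = 5); n=3.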

Data set [3] deals with GABA-A receptor; alpha-1/beta-3/gamma-2 (Homo sapiens) (UniProt P14867+P18507+P28472). The data set can be described thus: Positive allosteric modulation of GABA-A receptor alpha1beta3gamma2 (unknown origin) expressed in Xenopus laevis oocytes assessed as potentiation of EC3 GABA induced currents up to 1 uM at -60 mV holding potential by electrophysiological method relative to GABA. In kind it is cell-based. The method, boiled down:
(§3)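 Stage 5–6 defolliculated Xenopus oocytes were injected with 2.5 ng total mRNA per oocyte: α1, α2, α3 or α5 with β3 and γ2 at 1:1:5, and α4 or α6 with β3 and γ2 at 3:1:5. Oocytes were kept ≥36 h at 18 °C in NDE medium before recording. Compounds were co-applied with GABA titrated to EC3-5 for each oocyte. Curves were fitted with the Hill equation; mean ± SEM from ≥3 oocytes across two batches.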

Data set [4] addresses GABA-A receptor; alpha-5/beta-3/gamma-2 (Homo sapiens) (UniProt P18507+P28472+P31644). The data set can be described thus: Positive allosteric modulation of GABA-A receptor alpha5beta3gamma2 (unknown origin) expressed in Xenopus laevis oocytes assessed as potentiation of EC3 GABA induced currents up to 1 uM at -60 mV holding potential by electrophysiological method relative to GABA. In kind it is cell-based. Summed up: as §3

Data set [5] has as its target Mu-type opioid receptor (Homo sapiens) (UniProt P35372). The data set can be described thus: Displacement of [3H]-DAMGO from human recombinant MOR expressed in HEK293 cells at 10 uM after 60 to 90 mins by scintillation counting. Type of data set: cell-based. A general note: Displacement assays read how much labelled ligand stays bound in the presence of the test substance.

Data set [6] concerns Liver. The data set can be described thus: Half life in mouse liver microsomes at 10 uM by LC-MS/MS analysis. In kind it is ADME, microsome. Summed up: as §1
Data set [7] is filed under the species Rattus norvegicus. The data set can be described thus: Displacement of [3H]-flunitrazepam from rat brain GABA-A receptor benzodiazepine site […] at 10 uM after 60 to 90 mins by scintillation counting.
The nature of data set [8]: Aqueous solubility of the compound in DI water at pH 7 after 2 hrs by LC-MS analysis. In kind it is physicochemical. The following applies: buffer, pH 7, 2 h. Summed up:
as §2

Data set [9] relates to HepG2. The data set can be described thus: Cytotoxicity against human HepG2 cells assessed as reduction in cell viability up to 400 uM after 48 hrs by CellTiter-Glo assay. Type of data set: cell-based. The following applies: hepg2, 48 h. Summed up: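 HEK293T and HepG2 cells grown in high-glucose DMEM with non-essential amino acids, 10 mM HEPES, penicillin/streptomycin and 10% heat-inactivated FBS. Cells were harvested with trypsin and plated; compound was pin-transferred 3 h later. Incubation was 48 h, then CellTiter-Glo luminescence was read. Controls were DMSO (negative) and a cytotoxic aminoketone (positive). Quadruplicates, three independent runs, normalized to controls, nonlinear regression.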
(ATP-based viability assays read luminescence as a measure of living cells.)

Data set [10] concerns Mus musculus. The data set can be described thus: Hyperlocomotor activity in C57BL/6 mouse assessed as total distance travelled at 3 to 10 mg/kg, ip after 60 mins in presence of diazepam. Type of data set: ADME, organism-based. The note with it: in vivo, 1 h.
A short description of data set [11]: Drug metabolism in mouse liver microsomes assessed as CYP450 mediated-O-demethylated 2-(4-hydroxyphenyl)-7-methoxy-2H-pyrazolo[4,3-c]quinolin-3(5H)-one metabolite formation after 60 mins by LC-MS analysis. Type of data set: ADME. The note with it: 1 h. Summed up:
(§4)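 The 60-min samples from the human or mouse liver microsome incubations (10 µM compound, 0.5 mg/mL protein, NADPH regenerating system, 37 °C, pH 7.4) were run on LC-MS in SIM mode with dual ESI/APCI ionization. The method was calibrated to each component's retention time and mass, and the peak intensities of the parent and O-demethylated metabolites were measured.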

The nature of data set [12]: Drug metabolism in human liver microsomes assessed as CYP450 mediated-O-demethylated 7-hydroxy-2-(4-hydroxyphenyl)-2H-pyrazolo[4,3-c]quinolin-3(5H)-one metabolite formation after 60 mins by LC-MS analysis. In kind it is ADME. The following applies: 1 h. The method, boiled down: as §4
Data set [13] in a line: Drug metabolism in mouse liver microsomes assessed as CYP450 mediated-O-demethylated 7-hydroxy-2-(4-hydroxyphenyl)-2H-pyrazolo[4,3-c]quinolin-3(5H)-one metabolite formation after 60 mins by LC-MS analysis. Type of data set: ADME. The following applies: 1 h. The method, boiled down:
as §4

Data set [14] in a line: Drug metabolism in human liver microsomes assessed as CYP450 mediated-O-demethylated 2-(4-hydroxyphenyl)-7-methoxy-2H-pyrazolo[4,3-c]quinolin-3(5H)-one metabolite formation after 60 mins by LC-MS analysis. Type of data set: ADME. The note with it: 1 h. Summed up:
as §4

Data set [15] deals with Rattus norvegicus. The data set can be described thus: Toxicity in Wistar rat assessed as open arm entries at 10 mg/kg, ip administered for 45 mins measured for 5 min by elevated plus maze apparatus method (reference value: 23.07 +/- 5.47%). The note with it: in vivo. Type of data set: organism-based.
The test system of data set [16] is Rattus norvegicus. The data set can be described thus: Toxicity in Wistar rat assessed as average swim speed at 10 mg/kg, ip administered for 45 mins by cued water-maze apparatus method (reference value: 0.21 +/- 0.01 meter/s). In kind it is organism-based. The following applies: in vivo, 0.75 h.
For data set [17], the system named is Rattus norvegicus. The data set can be described thus: Toxicity in Wistar rat assessed as grip strength by measuring peak force of pull necessary to overcome strength of animal's grip at 10 mg/kg, ip (reference value: 2.79 +/- 0.16 kg/kg). Type of data set: organism-based. The following applies: in vivo.
Data set [18] is described as follows: Drug metabolism in mouse liver microsomes assessed as CYP450 mediated-O-demethylated 7-hydroxy-2-[4-(trideuteriomethoxy)phenyl]-5H-pyrazolo[4,3-c]quinolin-3-one metabolite formation after 60 mins by LC-MS analysis. The following applies: 1 h. Type of data set: ADME. Summed up:
as §4

Data set [19] relates to Rattus norvegicus. The data set can be described thus: Toxicity in Wistar rat assessed as peripheral ring distance at 10 mg/kg, ip administered for 45 mins by cued water-maze method (reference value: 67.44 +/- 4.60%). The following applies: in vivo, 0.75 h. Type of data set: organism-based.
For data set [20], the system named is Rattus norvegicus. The data set can be described thus: Toxicity in Wistar rat assessed as total distance traveled at 10 mg/kg, ip administered for 45 mins measured for 5 min by elevated plus maze method (reference value: 6.71 +/- 0.56 meter). In kind it is organism-based. The following applies: in vivo.
In data set [21] the test system is Mus musculus. The data set can be described thus: Neurotoxicity in Swiss Webster mouse assessed as induction of motor impairment at 55 mg/kg administered via oral gavage measured after 10 to 60 mins by rotarod method. In kind it is toxicity, organism-based. The note with it: in vivo.

Sequence of Mu-type opioid receptor (Homo sapiens) (P35372 whole entry): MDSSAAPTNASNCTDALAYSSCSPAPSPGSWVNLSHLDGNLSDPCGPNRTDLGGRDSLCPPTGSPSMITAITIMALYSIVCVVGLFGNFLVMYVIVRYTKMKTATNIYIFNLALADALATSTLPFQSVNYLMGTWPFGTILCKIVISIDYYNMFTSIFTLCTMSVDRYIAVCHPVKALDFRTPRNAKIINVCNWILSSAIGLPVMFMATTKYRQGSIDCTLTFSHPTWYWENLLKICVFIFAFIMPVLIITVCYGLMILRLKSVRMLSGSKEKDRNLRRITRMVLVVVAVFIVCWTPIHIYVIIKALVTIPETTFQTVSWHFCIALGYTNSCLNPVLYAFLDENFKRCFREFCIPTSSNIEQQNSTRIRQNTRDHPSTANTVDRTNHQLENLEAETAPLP

With `COc1ccc(-n2nc3c4ccc(OC)cc4[nH]cc-3c2=O)cc1`, the t1/2 was determined as 3.6 h in [1] and 3.2 h in data set [6]. Also, the solubility in [2] is 27.8 µM (≈ 8.93 µg/mL); in data set [8], 24.3 µM (≈ 7.81 µg/mL). The Activity in data set [3] and in data set [4] was under 0% in each case. Besides, the inhibition entry in data set [5] and in data set [7] was “Active” in each case.
As for `[2H]C([2H])([2H])Oc1ccc(-n2nc3c4ccc(OC)cc4[nH]cc-3c2=O)cc1`, the Activity result is “Non-Toxic” in data set [9]; “Toxic” in data set [10]; 22.36% in [15]; 0.2 meter/s in data set [16]; 2.67 kg/kg in data set [17]; 67.2% in data set [19]. Moreover, the Activity in data set [20] was 5.84 m; in [21], “Non-Toxic”. The Drug metabolism result in data set [11], in [12], in data set [13], in data set [14] and in data set [18] was “Metabolite_Detected” in each case.
